≈ marks a conversion by molar mass, not a printed value.
Columns and labels:
[1] = tested on: Trichophyton mentagrophytes; test: Antimicrobial activity against Trichophyton mentagrophytes after 96 hrs by microbroth dilution method; assay type: functional
How it was run: (§1)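 Broth microdilution per NCCLS guidelines. Bacteria in Mueller-Hinton broth; fungi in MOPS-buffered RPMI 1640. Test compounds at 50-0.36 µg/mL, standard drugs over 32-0.0018 µg/mL. Inoculum 1-5 × 10^3 cells/mL, 35 °C in a moist chamber. A492 read at 24 h for bacteria, 48 h for C. albicans, 72 h for A. fumigatus, C. neoformans and S. schenckii, 96 h for T. mentagrophytes. MIC taken as 90% growth inhibition relative to growth control.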

[2] = tested on: Klebsiella pneumoniae; test: Antimicrobial activity against Klebsiella pneumoniae ATCC 27736 after 24 hrs by microbroth dilution method; assay type: functional; conditions: ATCC 27736, 24 h; how it was run: as §1
[3] = tested on: Pseudomonas aeruginosa; test: Antimicrobial activity against Pseudomonas aeruginosa ATCC BAA-427 after 24 hrs by microbroth dilution method; assay type: functional; conditions: ATCC BAA-427, 24 h; how it was run: as §1
[4] = tested on: Cryptococcus neoformans; test: Antimicrobial activity against Cryptococcus neoformans after 72 hrs by microbroth dilution method; assay type: functional; how it was run: as §1
[5] = tested on: Sporothrix schenckii; test: Antimicrobial activity against Sporothrix schenckii after 72 hrs by microbroth dilution method; assay type: functional; how it was run: as §1
[6] = tested on: Staphylococcus aureus; test: Antimicrobial activity against methicillin-resistant Staphylococcus aureus after 24 hrs by microbroth dilution method; assay type: functional
How it was run: (§2)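 Microbroth dilution in Mueller Hinton broth, following NCCLS guidelines. Test compounds were run at 50-0.36 µg/mL against an initial inoculum of 1-5 × 10^3 cells/mL. Plates were incubated in a moist chamber at 35 °C, and absorbance at 492 nm was read after 24 h. MIC was taken as 90% growth inhibition relative to the growth control.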

[7] = tested on: Staphylococcus aureus; test: Antimicrobial activity against Staphylococcus aureus ATCC 25923 after 24 hrs by microbroth dilution method; assay type: functional; conditions: ATCC 25923, 24 h; how it was run: as §1
[8] = tested on: Aspergillus fumigatus; test: Antimicrobial activity against Aspergillus fumigatus after 72 hrs by microbroth dilution method; assay type: functional; how it was run: as §1
[9] = tested on: Staphylococcus aureus; test: Antimicrobial activity against vancomycin-resistant Staphylococcus aureus after 24 hrs by microbroth dilution method; assay type: functional; how it was run: as §2
[10] = tested on: Escherichia coli; test: Antimicrobial activity against Escherichia coli ATCC 9637 after 24 hrs by microbroth dilution method; assay type: functional; conditions: ATCC 9637, 24 h; how it was run: as §1
[11] = tested on: Candida albicans; test: Antimicrobial activity against Candida albicans after 48 hrs by microbroth dilution method; assay type: functional; how it was run: as §1
[12] = tested on: L929; test: Cytotoxicity against mouse L929 cells assessed as change in morphology at MIC after 24 hrs using Giemsa staining by phase contrast microscopy; assay type: cell-based; conditions: l929, 24 h
How it was run: (§3)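 Mouse fibroblast L929 cells grown in DMEM with 10% FBS and antibiotic/antimycotic at 37 °C, 5% CO2. Medium switched to serum-free DMEM at 90% confluency, then compounds added (DMSO stocks) for 24 h. Cells fixed, stained with Giemsa for 30 min at 37 °C, washed with PBS, air dried and examined by phase-contrast microscopy.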

[13] = tested on: L929; test: Cytotoxicity against mouse L929 cells assessed as change in morphology at 50 ug/ml after 24 hrs using Giemsa staining by phase contrast microscopy; assay type: cell-based; conditions: l929, 24 h; how it was run: as §3
[14] = tested on: L929; test: Cytotoxicity against mouse L929 cells assessed as reduction in cell viability after 24 hrs by MTT assay; assay type: cell-based; conditions: l929, 24 h
How it was run: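 L929 fibroblasts in DMEM with 10% FBS at 37 °C, 5% CO2. Seeded at 1×10^3 cells per well, switched to serum-free DMEM at 90% confluency. Compounds from 1 mg/mL DMSO stocks tested at nine twofold dilutions for 24 h. MTT readout: viability = (A570−A630) sample / (A570−A630) control × 100.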

Row | SMILES | MIC [1] [µg/mL] | MIC [2] [µg/mL] | MIC [3] [µg/mL] | MIC [4] [µg/mL] | MIC [5] [µg/mL] | MIC [6] [µg/mL] | MIC [7] [µg/mL] | MIC [8] [µg/mL] | MIC [9] [µg/mL] | MIC [10] [µg/mL] | MIC [11] [µg/mL] | Activity [12] | Activity [13] | Activity [14]
1 | CCCCCCCCc1cn(C[C@H]2O[C@H](OCCC(C)C)C=C[C@@H]2O)nn1 | 50 (≈ 132 µM) | > 50 | > 50 | 25 (≈ 65.9 µM) | > 50 | > 50 | > 50 | > 50 | > 50 | > 50 | > 50 | – | – | –
2 | CC(C)CCO[C@@H]1C=CC(=O)[C@@H](Cn2cc(CCCCl)nn2)O1 | 50 (≈ 146 µM) | 3.12 (≈ 9.13 µM) | 50 (≈ 146 µM) | 50 (≈ 146 µM) | 12.5 (≈ 36.6 µM) | 6.25 (≈ 18.3 µM) | 1.56 (≈ 4.56 µM) | 50 (≈ 146 µM) | 6.25 (≈ 18.3 µM) | 50 (≈ 146 µM) | 25 (≈ 73.1 µM) | Non-toxic | Toxic | Dose-dependent effect
3 | CC(C)CO[C@@H]1C=CC(=O)[C@@H](Cn2cc(CCCCl)nn2)O1 | > 50 | 50 (≈ 153 µM) | > 50 | > 50 | 50 (≈ 153 µM) | > 50 | 12.5 (≈ 38.1 µM) | > 50 | > 50 | > 50 | 50 (≈ 153 µM) | – | – | –
4 | CCCCCc1cn(C[C@H]2O[C@H](OCCC(C)C)C=CC2=O)nn1 | 3.12 (≈ 9.3 µM) | 3.12 (≈ 9.3 µM) | > 50 | > 50 | 12.5 (≈ 37.3 µM) | 6.25 (≈ 18.6 µM) | 3.12 (≈ 9.3 µM) | > 50 | 6.25 (≈ 18.6 µM) | > 50 | > 50 | Non-toxic | Toxic | Dose-dependent effect
5 | CCCCCCc1cn(C[C@H]2O[C@H](OCCC(C)C)C=CC2=O)nn1 | 12.5 (≈ 35.8 µM) | 1.56 (≈ 4.46 µM) | > 50 | > 50 | 25 (≈ 71.5 µM) | 6.25 (≈ 17.9 µM) | 3.12 (≈ 8.93 µM) | > 50 | 6.25 (≈ 17.9 µM) | > 50 | > 50 | Non-toxic | Toxic | Dose-dependent effect
6 | CC(C)CCO[C@@H]1C=CC(=O)[C@@H](Cn2cc(CCCC=O)nn2)O1 | 25 (≈ 74.5 µM) | 50 (≈ 149 µM) | > 50 | > 50 | 12.5 (≈ 37.3 µM) | > 50 | > 50 | > 50 | > 50 | > 50 | > 50 | – | – | –
7 | CC(C)CCO[C@@H]1C=CC(=O)[C@@H](Cn2cc(C=O)nn2)O1 | 3.12 (≈ 10.6 µM) | 50 (≈ 170 µM) | 50 (≈ 170 µM) | 50 (≈ 170 µM) | 25 (≈ 85.2 µM) | > 50 | 50 (≈ 170 µM) | 25 (≈ 85.2 µM) | > 50 | 50 (≈ 170 µM) | > 50 | Non-toxic | Toxic | Dose-dependent effect
8 | CC(C)CCO[C@@H]1C=CC(=O)[C@@H](Cn2cc(CCCCOC(=O)C(C)(C)C)nn2)O1 | 25 (≈ 59.3 µM) | 12.5 (≈ 29.7 µM) | 50 (≈ 119 µM) | 50 (≈ 119 µM) | 12.5 (≈ 29.7 µM) | > 50 | 12.5 (≈ 29.7 µM) | 25 (≈ 59.3 µM) | > 50 | 50 (≈ 119 µM) | > 50 | – | – | –
9 | CC(C)CCO[C@@H]1C=CC(=O)[C@@H](Cn2cc(CCBr)nn2)O1 | 6.25 (≈ 16.8 µM) | 50 (≈ 134 µM) | > 50 | 12.5 (≈ 33.6 µM) | 25 (≈ 67.2 µM) | > 50 | 12.5 (≈ 33.6 µM) | 50 (≈ 134 µM) | > 50 | > 50 | 12.5 (≈ 33.6 µM) | – | – | –
10 | CC(C)CCO[C@@H]1C=CC(=O)[C@@H](Cn2cc(-c3ccccn3)nn2)O1 | 12.5 (≈ 36.5 µM) | 6.25 (≈ 18.3 µM) | > 50 | > 50 | 25 (≈ 73 µM) | 12.5 (≈ 36.5 µM) | 6.25 (≈ 18.3 µM) | > 50 | 12.5 (≈ 36.5 µM) | > 50 | > 50 | – | – | –
11 | CC(C)CCO[C@@H]1C=CC(=O)[C@@H](Cn2cc(C3CCCC3)nn2)O1 | 50 (≈ 150 µM) | 50 (≈ 150 µM) | 50 (≈ 150 µM) | 50 (≈ 150 µM) | 50 (≈ 150 µM) | > 50 | 50 (≈ 150 µM) | 50 (≈ 150 µM) | > 50 | 50 (≈ 150 µM) | 25 (≈ 75 µM) | – | – | –
12 | CC(C)CCO[C@@H]1C=CC(=O)[C@@H](Cn2cc(C3CC3)nn2)O1 | 6.25 (≈ 20.5 µM) | > 50 | > 50 | 25 (≈ 81.9 µM) | 12.5 (≈ 40.9 µM) | > 50 | 6.25 (≈ 20.5 µM) | > 50 | > 50 | > 50 | 12.5 (≈ 40.9 µM) | – | – | –

Reference: ChEMBL document CHEMBL3286335, “Synthesis of 2,3,6-trideoxy sugar triazole hybrids as potential new broad spectrum antimicrobial agents” (Eur J Med Chem, 2014)
